In ChEMBL document CHEMBL4138113, “Novel propanamides as fatty acid amide hydrolase inhibitors” (Eur J Med Chem, 2017):
Calls of active or inactive are those of the source.

Assays:
[1] = target: T1, Fatty-acid amide hydrolase 1 (Mus musculus, UniProt O08914); experiment: Mixed-type inhibition of B6CBAF1/J mouse brain FAAH using [3H]AEA as substrate after 10 mins by Dixon plot analysis
T1 sequence (O08914 whole entry): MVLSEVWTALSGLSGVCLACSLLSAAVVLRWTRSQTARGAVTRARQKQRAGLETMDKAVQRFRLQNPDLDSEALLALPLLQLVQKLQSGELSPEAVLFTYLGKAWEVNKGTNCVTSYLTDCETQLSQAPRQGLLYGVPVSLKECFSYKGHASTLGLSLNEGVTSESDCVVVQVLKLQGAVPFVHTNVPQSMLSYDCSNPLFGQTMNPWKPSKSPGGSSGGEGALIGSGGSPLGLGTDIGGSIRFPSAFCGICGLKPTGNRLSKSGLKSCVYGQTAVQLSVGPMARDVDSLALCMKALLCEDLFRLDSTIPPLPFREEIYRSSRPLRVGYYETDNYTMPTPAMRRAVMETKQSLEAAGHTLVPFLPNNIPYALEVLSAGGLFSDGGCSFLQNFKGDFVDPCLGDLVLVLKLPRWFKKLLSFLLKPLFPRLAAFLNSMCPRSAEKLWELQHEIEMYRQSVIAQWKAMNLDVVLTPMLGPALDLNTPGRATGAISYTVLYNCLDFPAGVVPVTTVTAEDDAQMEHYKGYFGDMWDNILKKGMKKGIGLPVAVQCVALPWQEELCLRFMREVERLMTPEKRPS
In short: (§1)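 Kinetic study in brain homogenate from male B6CBAF1/J mice (0.3 µg protein per assay). [3H]AEA hydrolysis ran for 10 min at 37 °C in Tris-EDTA buffer, pH 7.4, with the AEA:fatty acid-free BSA ratio held at 1:~4.5. Products were separated on charcoal and counted by scintillation. Competitive, mixed-type and non-competitive fits were compared by Akaike's criterion.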

[2] = target: T2, Fatty-acid amide hydrolase 1 (Rattus norvegicus) (UniProt P97612); experiment: Inhibition of rat brain FAAH at 0.3 to 100 uM using [3H]AEA as substrate after 10 mins by liquid scintillation counting analysis relative to control
T2 sequence (whole entry): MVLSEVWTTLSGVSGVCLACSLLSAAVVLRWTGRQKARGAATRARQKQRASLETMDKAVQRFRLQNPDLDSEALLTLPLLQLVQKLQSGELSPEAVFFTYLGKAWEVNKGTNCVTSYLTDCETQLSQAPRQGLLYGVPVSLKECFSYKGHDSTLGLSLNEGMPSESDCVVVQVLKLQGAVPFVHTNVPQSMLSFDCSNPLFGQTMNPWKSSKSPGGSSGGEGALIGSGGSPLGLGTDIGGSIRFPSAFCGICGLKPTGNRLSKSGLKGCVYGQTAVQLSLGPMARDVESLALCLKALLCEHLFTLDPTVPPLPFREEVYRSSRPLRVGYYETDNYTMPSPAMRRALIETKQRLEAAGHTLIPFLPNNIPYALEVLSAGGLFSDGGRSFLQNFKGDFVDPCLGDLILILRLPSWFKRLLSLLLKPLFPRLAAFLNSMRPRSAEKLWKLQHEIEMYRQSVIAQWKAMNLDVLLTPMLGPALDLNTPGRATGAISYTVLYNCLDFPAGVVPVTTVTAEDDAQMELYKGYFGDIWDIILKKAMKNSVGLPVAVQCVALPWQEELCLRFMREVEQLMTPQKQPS
In short: (§2)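 Rat (Wistar or Sprague-Dawley) brain homogenate without cerebella, washed and pre-incubated 15 min at 37 °C to clear endogenous substrate. Compound (in ethanol or DMSO) was mixed with 1 µg protein on ice in 10 mM Tris-HCl, 1 mM EDTA, pH 7.4. Reaction used 0.5 µM [3H]AEA with fatty acid-free BSA for 10 min at 37 °C. It was stopped with charcoal/HCl, and supernatant tritium was counted. ≥5 half-log concentrations, ≥3 experiments; maximum inhibition = 100 − fitted bottom.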

[3] = target: T3, Fatty-acid amide hydrolase 1 (Rattus norvegicus, UniProt P97612); experiment: Inhibition of rat brain FAAH using [3H]AEA as substrate after 10 mins by liquid scintillation counting analysis; in short: as §2
T3 sequence (P97612 whole entry): T2 sequence (whole entry)

[4] = target: T4, Prostaglandin G/H synthase 2 (Homo sapiens) (UniProt P35354); experiment: Inhibition of recombinant human COX2 using arachidonic acid/2-AG as substrate after 5 mins
T4 sequence (whole entry): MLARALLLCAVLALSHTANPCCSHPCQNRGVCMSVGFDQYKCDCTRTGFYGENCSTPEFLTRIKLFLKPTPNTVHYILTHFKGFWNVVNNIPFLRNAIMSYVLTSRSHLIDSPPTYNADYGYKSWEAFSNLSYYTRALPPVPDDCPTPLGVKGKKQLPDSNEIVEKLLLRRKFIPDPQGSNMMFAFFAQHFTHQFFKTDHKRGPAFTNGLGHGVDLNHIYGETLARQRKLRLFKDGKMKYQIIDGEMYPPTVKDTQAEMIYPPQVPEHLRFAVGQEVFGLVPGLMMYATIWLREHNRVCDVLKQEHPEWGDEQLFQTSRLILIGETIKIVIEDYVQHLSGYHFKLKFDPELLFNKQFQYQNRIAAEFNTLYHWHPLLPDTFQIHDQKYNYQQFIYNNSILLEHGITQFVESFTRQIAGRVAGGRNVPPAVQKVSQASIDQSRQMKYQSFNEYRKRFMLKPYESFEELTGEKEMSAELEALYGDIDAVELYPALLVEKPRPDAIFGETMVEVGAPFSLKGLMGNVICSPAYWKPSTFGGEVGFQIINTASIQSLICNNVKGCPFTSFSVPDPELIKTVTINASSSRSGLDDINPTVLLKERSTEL
In short: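 Oxygen-electrode assay at room temperature in 0.1 M Tris-HCl, pH 7.4, with 1 µM haematin, 2 mM phenol, 5 mM EDTA and 10 µM (final) arachidonic acid or 2-AG. Compound in EtOH was added and a 5 min baseline recorded. The reaction was started with ovine COX-1 or human recombinant COX-2 (200 U), and oxygen consumption was read in 10 s blocks. Means ± SEM, n = 3-4.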

[5] = target: T5, Fatty-acid amide hydrolase 1 (Mus musculus) (UniProt O08914); experiment: Inhibition of B6CBAF1/J mouse brain FAAH using [3H]AEA as substrate after 10 mins in presence of N-(3-Methylpyridin-2-yl)-2-(4-((2-(trifluoromethyl)pyridin-4-yl)amino)phenyl)propanamide by Dixon plot analysis; in short: as §1
T5 sequence (whole entry): T1 sequence (O08914 whole entry)

Structure (SMILES) | Ki [1] [nM] | Imax [2] [%] | IC50 ([3]; read-out: IC50) [nM] | IC50 ([3]; read-out: pIC50 (converted)) [nM] | inhibition [4] | inhibition [5]
CC(C(=O)Nc1ncccc1Cl)c1ccc(Nc2ccnc(C(F)(F)F)c2)cc1 (stereo unspecified) | 3000 | 100 | 58 | 57.5 | inactive | Active
Cc1cccnc1NC(=O)C(C)c1ccc(Nc2ccnc(C(F)(F)F)c2)cc1 (stereo unspecified) | 6300 | 100 | 590 | 589 | inactive | 
